In ChEMBL document CHEMBL3864172, “New Peptidomimetic Boronates for Selective Inhibition of the Chymotrypsin-like Activity of the 26S Proteasome” (ACS Med Chem Lett, 2016):
The source made the active and inactive calls. No cut-off for these calls is given here.

Experiments:
[1] = (§1) Cytotoxicity against human U266 cells harboring mutant p53 assessed as reduction in cell viability after 48 hrs by 7AAD-staining based FACS analysis; format: functional; details: U-266, 48 h, read-out: LD50 (the source's name)
Procedure, shortened: (§2)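 Cells were exposed for 48 h to compound titrations from 0 to 5000 nM. Cell death was read out by 7AAD staining, and the LD50 was taken from dose-response curves. n=3.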

[2] = (§3) Cytotoxicity against human MCF7 cells harboring wild type p53 assessed as reduction in cell viability after 48 hrs by 7AAD-staining based FACS analysis; format: functional; details: MCF7, 48 h, read-out: LD50 (the source's name); procedure, shortened: as §2
[3] = (§4) Cytotoxicity against human NCI-H929 cells harboring wild type p53 assessed as reduction in cell viability after 48 hrs by 7AAD-staining based FACS analysis; format: functional; details: NCI-H929, 48 h, read-out: LD50 (the source's name); procedure, shortened: as §2
[4] = (§5) Cytotoxicity against human MDA-MB-468 cells harboring mutant p53 assessed as reduction in cell viability after 48 hrs by 7AAD-staining based FACS analysis; format: functional; details: MDA-MB-468, 48 h, read-out: LD50 (the source's name); procedure, shortened: as §2
[5] = Inhibition of trypsin like activity of rabbit 20S proteasome using Bz-Val-Gly-Arg-AMC as substrate preincubated for 15 mins followed by substrate addition measured after 2 hrs by fluorescence-based assay; design: species or system Oryctolagus cuniculus
[6] = molecular target: T1, Proteasome subunit beta type-8 (Mus musculus, UniProt P28063); assay: Inhibition of chymotrypsin like activity of mouse spleen 20S proteasome beta5i subunit using Suc-Leu-Leu-Val-Tyr-AMC as substrate preincubated for 15 mins followed by substrate addition measured after 2 hrs by fluorescence-based assay
T1 sequence (P28063 whole entry): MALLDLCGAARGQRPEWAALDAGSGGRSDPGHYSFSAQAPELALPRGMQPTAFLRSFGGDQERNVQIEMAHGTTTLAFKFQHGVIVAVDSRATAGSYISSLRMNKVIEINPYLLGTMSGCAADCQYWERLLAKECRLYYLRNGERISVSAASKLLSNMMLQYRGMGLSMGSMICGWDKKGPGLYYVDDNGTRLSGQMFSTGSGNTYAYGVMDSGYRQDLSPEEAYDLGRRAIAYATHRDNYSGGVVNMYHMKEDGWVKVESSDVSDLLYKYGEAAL

[7] = Inhibition of caspase like activity of rabbit 20S proteasome using Ac-nLPnLD-AMC as substrate preincubated for 15 mins followed by substrate addition measured after 2 hrs by fluorescence-based assay; design: species or system Oryctolagus cuniculus
[8] = (§6) Cytotoxicity against human KGN cells harboring wild type p53 assessed as reduction in cell viability after 48 hrs by 7AAD-staining based FACS analysis; format: functional; details: read-out: LD50 (the source's name); procedure, shortened: as §2
[9] = Cytotoxicity against human LCL cells harboring wild type p53 assessed as reduction in cell viability after 48 hrs by 7AAD-staining based FACS analysis; format: toxicity; details: for CC50 at 48 h: LCL cells harboring wild type p53, read-out: LD50; for Activity: lcl, 48 h; procedure, shortened: as §2
[10] = Cytotoxicity against human IMR90 cells harboring wild type p53 assessed as reduction in cell viability after 48 hrs by 7AAD-staining based FACS analysis; format: toxicity, IMR-90; details: for CC50 at 48 h: IMR90 cells harboring wild type p53, read-out: LD50; for Activity: imr-90, 48 h; procedure, shortened: as §2
MDA-MB-468 [11] = assay: Inhibition of 26S proteasome in human MDA-MB-468 cells assessed as accumulation of high molecular weight polyubiquitin-conjugated proteins at 35 nM after 4 hrs by Western blot analysis; format: cell-based
[12] = (§7) Cytotoxicity against human RD-ES cells harboring p53 mutant assessed as reduction in cell viability after 48 hrs by 7AAD-staining based FACS analysis; format: functional; details: read-out: LD50 (the source's name); procedure, shortened: as §2
MCF7 [13] = assay: Inhibition of 26S proteasome in human MCF7 cells assessed as accumulation of high molecular weight polyubiquitin-conjugated proteins at 35 nM after 4 hrs by Western blot analysis; format: cell-based
[14] = Cytotoxicity against human MCF10A cells harboring wild type p53 assessed as reduction in cell viability after 48 hrs by 7AAD-staining based FACS analysis; format: toxicity, MCF-10A; details: for CC50 at 48 h: MCF10A cells harboring wild type p53, read-out: LD50; for Activity: mcf-10a, 48 h; procedure, shortened: as §2
[15] = Cytotoxicity against HNDF cells harboring wild type p53 assessed as reduction in cell viability after 48 hrs by 7AAD-staining based FACS analysis; format: toxicity; details: human; for CC50 at 48 h: HNDF cells harboring wild type p53, read-out: LD50; for Activity: hndf, 48 h; procedure, shortened: as §2
[16] = (§8) Cytotoxicity against human WE68 cells harboring wild type p53 assessed as reduction in cell viability after 48 hrs by 7AAD-staining based FACS analysis; format: functional; details: WE68, 48 h, read-out: LD50 (the source's name); procedure, shortened: as §2
[17] = Inhibition of bovine alpha chymotrypsin using Ala-Ala-Phe-7-AMC as substrate measured for 10 mins by spectrophotometric analysis; design: species or system Bos taurus
Procedure, shortened: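 Enzyme was bovine α-chymotrypsin. Compounds were tested up to a top concentration of 25000 nM. Ki values are the mean of three separate experiments, with variation between experiments below ±10%.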

[18] = Inhibition of chymotrypsin like activity of rabbit 20S proteasome using Suc-Leu-Leu-Val-Tyr-AMC as substrate preincubated for 15 mins followed by substrate addition measured after 2 hrs by fluorescence-based assay; design: species or system Oryctolagus cuniculus
[19] = (§9) Cytotoxicity against p53 deficient human SKOV3 cells assessed as reduction in cell viability after 48 hrs by 7AAD-staining based FACS analysis; format: functional; details: SK-OV-3, 48 h, read-out: LD50 (the source's name); procedure, shortened: as §2
U-266 [20] = assay: as §1; format: functional; procedure, shortened: as §2
MCF7 [21] = assay: as §3; format: functional; procedure, shortened: as §2
NCI-H929 = assay: as §4; format: functional; procedure, shortened: as §2
MDA-MB-468 [22] = assay: as §5; format: functional; procedure, shortened: as §2
KGN = assay: as §6; format: functional; procedure, shortened: as §2
RD-ES = assay: as §7; format: functional; procedure, shortened: as §2
Oryctolagus cuniculus = species: Oryctolagus cuniculus; assay: Selectivity ratio of IC50 for caspase like activity of rabbit 20S proteasome to IC50 for chymotrypsin like activity of rabbit 20S proteasome
WE68 = assay: as §8; format: functional; procedure, shortened: as §2
SK-OV-3 = assay: as §9; format: functional; procedure, shortened: as §2
U-266 [23] = assay: Selectivity ratio of LD50 for human U266 cells to LD50 for human NCI-H929 cells; format: functional
[24] = Selectivity ratio of LD50 for human SKOV3 cells to LD50 for human KGN cells; format: functional
[25] = Inhibition of chymotrypsin like activity of rabbit 20S proteasome using Suc-LLVY-AMC as substrate preincubated for 15 mins followed by substrate addition measured after 2 hrs by microplate-fluorometric analysis; design: species or system Oryctolagus cuniculus
[26] = Terminal half life in human plasma at 20 mg/m2 iv, administered for 2 to 10 mins after dexamethasone addition by LC-MS/MS analysis; format: ADME, cell-free; details: read-out: beta t1/2

Row | Compound | CC50 [1] [nM] | CC50 [2] [nM] | CC50 [3] [nM] | CC50 [4] [nM] | IC50 [5] [nM] | IC50 [6] [nM] | IC50 [7] [nM] | CC50 [8] [nM] | CC50 at 48 h [9] [nM] | CC50 at 48 h [10] [nM] | polyubiquitin accumulation (active/inactive) (MDA-MB-468 [11]) | CC50 [12] [nM] | Polyubiquitin-conjugate accumulation (MCF7 [13]) | CC50 at 48 h [14] [nM] | CC50 at 48 h [15] [nM] | CC50 [16] [nM] | Ki [17] [nM] | IC50 [18] [nM] | CC50 [19] [nM] | Ratio IC50 (Oryctolagus cuniculus) | also measured
1 | CC(C)C[C@H](NC(=O)[C@H](Cc1ccccc1)NC(=O)c1cnccn1)B(O)O [BORTEZOMIB] | 18 | 9800 | 6.6 | 37 | > 25000 | 16.8 | 108 | 180 | 20 | 130 | Active | 40 | Active | 1500 | 480 | 100 | 1820 | 34.6 | 1600 |  | 
2 | CC[C@H](C)[C@H](NC(=O)[C@H](CCCCN=[N+]=[N-])NC(=O)OCc1ccccc1)C(=O)N[C@@H](Cc1ccccc1)B1O[C@@H]2C[C@@H]3C[C@@H](C3(C)C)[C@]2(C)O1 | 14 | 79 | 12 | 24 | > 25000 | 13.8 | 2450 | 48 |  | 8 |  | 33 |  | 1250 | 60 | 14 | 7130 | 21 | 46 | 117 | Activity (U-266 [20]): Dose-dependent effect; Activity (MCF7 [21]): Dose-dependent effect; Activity (NCI-H929): Dose-dependent effect; Activity (MDA-MB-468 [22]): Dose-dependent effect; Activity (KGN): Dose-dependent effect; Activity [9]: Dose-dependent effect; Activity [10]: Dose-dependent effect; Activity (RD-ES): Dose-dependent effect; Activity [14]: Dose-dependent effect; Activity [15]: Dose-dependent effect; Activity (WE68): Dose-dependent effect; Activity (SK-OV-3): Dose-dependent effect
3 | CC[C@H](C)[C@H](NC(=O)[C@H](CCCCN=[N+]=[N-])NC(=O)OCc1ccccc1)C(=O)N[C@@H](CC(C)C)B1O[C@@H]2C[C@@H]3C[C@@H](C3(C)C)[C@]2(C)O1 | 15 | 1500 | 6.4 | 30 | > 25000 | 118 | 1600 | 65 | 30 | 200 | Active | 35 | Active | 5000 | 500 | 35 | > 25000 | 14.1 | 370 | 113 | Activity (U-266 [20]): Dose-dependent effect; Activity (MCF7 [21]): Dose-dependent effect; Activity (NCI-H929): Dose-dependent effect; Activity (MDA-MB-468 [22]): Dose-dependent effect; Activity (KGN): Dose-dependent effect; Activity [9]: Dose-dependent effect; Activity [10]: Dose-dependent effect; Activity (RD-ES): Dose-dependent effect; Selectivity ratio (U-266 [23]): 2; Activity [14]: Dose-dependent effect; Activity [15]: Dose-dependent effect; Activity (WE68): Dose-dependent effect; Selectivity ratio [24]: 5; Activity (SK-OV-3): Dose-dependent effect
4 | C=CCOc1ccc(CCC(=O)c2ccc(C(=O)N[C@@H](Cc3ccc(OCC=C)cc3)C(=O)N[C@@H](CC(C)C)B3O[C@@H]4C[C@@H]5C[C@@H](C5(C)C)[C@]4(C)O3)[nH]2)cc1 | 29 | 3000 | 9 | 50 | > 25000 | 483 | 4180 | 180 | 90 | 150 | Active | 65 | Active | 9000 | 1080 | 65 | > 25000 | 20.9 | 1500 | 200 | Activity (U-266 [20]): Dose-dependent effect; Activity (MCF7 [21]): Dose-dependent effect; Activity (NCI-H929): Dose-dependent effect; Activity (MDA-MB-468 [22]): Dose-dependent effect; Activity (KGN): Dose-dependent effect; Activity [9]: Dose-dependent effect; Activity [10]: Dose-dependent effect; Activity (RD-ES): Dose-dependent effect; Selectivity ratio (U-266 [23]): 2; Activity [14]: Dose-dependent effect; Activity [15]: Dose-dependent effect; Activity (WE68): Dose-dependent effect; Selectivity ratio [24]: 5; Activity (SK-OV-3): Dose-dependent effect
5 | C=CCOc1ccc(CCC(=O)c2ccc(C(=O)N[C@@H](Cc3ccc(OCC=C)cc3)C(=O)N[C@@H](Cc3ccccc3)B3O[C@@H]4C[C@@H]5C[C@@H](C5(C)C)[C@]4(C)O3)[nH]2)cc1 |  |  |  |  | > 25000 | 113 | 3340 |  |  |  |  |  |  |  |  |  | 1310 | 104 |  | 32.1 | 
6 | C#CCOc1ccc(C[C@@H](C=O)NC(=O)[C@@H](NC(=O)[C@H](CCCCN=[N+]=[N-])NC(=O)OCc2ccccc2)[C@H](C)CC)cc1 |  |  |  |  |  |  |  |  |  |  |  |  |  |  |  |  |  |  |  |  | IC50 [25]: 21 nM
7 | CC(C)C[C@H](NC(=O)[C@H](CCc1ccccc1)NC(=O)CN1CCOCC1)C(=O)N[C@@H](Cc1ccccc1)C(=O)N[C@@H](CC(C)C)C(=O)[C@@]1(C)CO1 [CARFILZOMIB] | 60 | 4500 |  | 330 | > 25000 |  | > 25000 | 450 | 30 | 130 | Active | 43 | Active | 320 | 350 | 80 | > 25000 | 23.1 | 320 |  | half-life [26]: 5 to 20 min
